Experimental data as given in ChEMBL document CHEMBL1143823, “Addition of a C-terminal cysteine improves the anti-herpes simplex virus activity of a peptide containing the human immunodeficiency virus type 1 TAT protein transduction domain” (Antimicrob Agents Chemother, 2007).
Activity calls are given as the source filed them. The rule behind the calls is not given here.

Experiments:
[1] = system: Human alphaherpesvirus 1; experiment: Antiviral activity against HSV1 in african green monkey Vero cells assessed as resistance to viral infection after 1 hr at 37 degC; assay type: functional, organism-based; conditions: Human alphaherpesvirus 1, Vero
Method in brief: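 Vero monolayers exposed to peptide 1 h at 37°C, rinsed three times, infected with hrR3 (MOI 0.01) 1 h at 37°C without peptide. pH 3 citrate inactivates extracellular virus; lysate β-galactosidase (CPR-Gal, 570 nm) read 6 h later. EC50 from dose-response, triplicates per concentration.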

[2] = system: Human alphaherpesvirus 1; experiment: Antiviral activity against HSV1 assessed as Inhibition of VP16 nuclear translocation in african green monkey Vero cells at 300 uM after 1 hr at 37 degC; assay type: functional; set-up: scale not given: the % may be the effect or the level left
Method in brief: (§1)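 Vero cells on poly-L-lysine coverslips; HSV-1 adsorbed 80 min at 4°C (MOI 10). Peptide at 50 μM present for the last 20 min of adsorption and through the 1 h 37°C entry period, or virus pretreated with 300 μM for 1 h at 37°C and then diluted. Cells fixed, anti-VP16 immunofluorescence, 50 cells per group scored for nuclear VP16.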

[3] = system: Vero; experiment: Cytotoxicity against african green monkey Vero cells by trypan blue exclusion assay; assay type: cell-based; conditions: chlorocebus sabaeus
Method in brief: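 Viability by trypan blue exclusion in Vero cells after peptide exposure.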

[4] = system: Human alphaherpesvirus 1; experiment: Antiviral activity against HSV1 assessed as Inhibition of VP16 nuclear translocation in african green monkey Vero cells at 50 uM after 1 hr at 4 degC; assay type: functional; set-up: scale not given: the % may be the effect or the level left; method in brief: as §1
[5] = system: Human alphaherpesvirus 1; experiment: Inhibition of HSV1 entry in african green monkey Vero cells assessed as beta-galactosidase activity for 1 hr at 37 degC; assay type: functional, organism-based; conditions: Human alphaherpesvirus 1, Vero
Method in brief: (§2)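 HSV-1 hrR3 (MOI 0.02–0.03) adsorbed to precooled Vero cells 1 h at 4°C and rinsed. Peptide added at 4°C, shifted to 37°C for 1 h of entry. Peptide rinsed off; pH 3 citrate 60 s. Lysis at 6 h, initial β-galactosidase rate (CPR-Gal, 570 nm) relative to mock, minus cycloheximide background; triplicates.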

[6] = system: Human alphaherpesvirus 1; experiment: Antiviral activity against HSV1 in african green monkey Vero cells assessed as viral inactivation after 1 hr at 37 degC; assay type: functional, organism-based; conditions: Human alphaherpesvirus 1, Vero
Method in brief: (§3)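 hrR3 virions (1×10^6–6×10^6 PFU/ml) in serum-free DMEM incubated with peptide 1 h at 37°C. Free peptide removed by 1,000-fold dilution or by pelleting at 14,000 × g. Infectivity then titrated on Vero cells in triplicate by lysate β-galactosidase or X-Gal staining. EC50 from dose-response curves.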

[7] = system: Human alphaherpesvirus 1; experiment: Inactivation of HSV1 in african green monkey Vero cells assessed as beta-galactosidase activity upto 200 uM at 37 degC; assay type: functional, organism-based; method in brief: as §3
[8] = system: Human alphaherpesvirus 2; experiment: Antiviral activity against HSV2 333 pretreated for 1 hr before viral infection at 4 degC by plaque reduction assay; assay type: functional, organism-based
Method in brief: (§4)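 Plaque reduction on Vero monolayers with HSV-2 strain 333, 150 PFU/well adsorbed 1 h at 4°C. Peptide added at 4°C, shift to 37°C 10 min later; alternatively cells pretreated 1 h at 4°C with peptide and rinsed before virus. Extracellular virus inactivated; 2% methylcellulose overlay for 2.5 days; crystal violet plaque counts.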

[9] = system: Human alphaherpesvirus 2; experiment: Antiviral activity against HSV2 333 assessed by plaque reduction assay; assay type: functional, organism-based; method in brief: as §4
[10] = system: Human alphaherpesvirus 1; experiment: Antiviral activity against HSV1 hrR3S infected african green monkey Vero cells assessed as inhibition of viral cell-cell spread at 100 uM; assay type: functional, organism-based
Method in brief: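 Vero cells infected with syncytial hrR3S (MOI 0.02–0.05) for 1–2 h at 37°C, then held up to 24 h at 37°C with 50-fold diluted neutralizing anti-HSV-1 antibody ± peptide. Syncytia viewed by X-Gal staining; fusion quantified as initial rate of lysate β-galactosidase.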

[11] = system: Human alphaherpesvirus 2; experiment: Antiviral activity against HSV2 333 assessed as resistance against viral infection; assay type: functional, organism-based
[12] = system: Human alphaherpesvirus 1; experiment: Inhibition of HSV1 entry in african green monkey Vero cells assessed as beta-galactosidase activity relative to control […]; assay type: functional, organism-based; conditions: Human alphaherpesvirus 1, Vero; method in brief: as §2
[13] = system: Human alphaherpesvirus 1; experiment: Inhibition of HSV1 attachment in african green monkey Vero cells at 100 uM at 37 degC; assay type: functional; conditions: Human alphaherpesvirus 1, Vero
[14] = system: Human alphaherpesvirus 1; experiment: Inhibition of HSV1 hrR3S syncytium formation in african green monkey Vero cells assessed as reduction of beta-galactosidase activity at 100 uM; assay type: functional; set-up: scale not given: the % may be the effect or the level left
Method in brief: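 Confluent Vero (2.0 × 10^5 cells/well) infected with syncytial hrR3S (MOI 0.02 to 0.05) 1 to 2 h at 37°C, rinsed, then held up to 24 h at 37°C in carbonate-buffered serum DMEM with neutralizing anti-HSV-1 antibody (50-fold dilution) ± peptide. Fusion read as initial β-galactosidase rate in NP-40 lysates with CPR-Gal at 570 nm.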

[15] = system: Human alphaherpesvirus 1; experiment: Inhibition of HSV1 entry in african green monkey Vero cells assessed as beta-galactosidase activity at 30 uM at 33 degC after 40 mins; assay type: functional, organism-based
Method in brief: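 Vero cells on strip-well plates with hrR3 adsorbed 1 h at 4°C; entry started by floating the plate at 33°C. Peptide added just before the shift or 35 min after, returning to 33°C at 40 min. At set times, external virus inactivated with pH 3 citrate. Lysed 6 h later; β-galactosidase initial rate read against mock-treated controls, triplicate.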

## N=C(N)NCCC[C@H](NC(=O)CN)C(=O)N[C@@H](CCCCN)C(=O)N[C@@H](CCCCN)C(=O)N[C@@H](CCCNC(=N)N)C(=O)N[C@@H](CCCNC(=N)N)C(=O)N[C@@H](CCC(N)=O)C(=O)N[C@@H](CCCNC(=N)N)C(=O)N[C@@H](CCCNC(=N)N)C(=O)N[C@@H](CCCNC(=N)N)C(=O)N[C@@H](CS)C(=O)O
[1]
  EC50: 3.3 µM
[2]
  Activity: 2.5%
[3]
  Activity: Non-toxic
[4]
  Activity: 6%
[5]
  EC50: 3.1 µM
[6]
  EC50: 96 µM
[7]
  Activity: Active

## N=C(N)NCCC[C@@H](NC(=O)CN)C(=O)N[C@H](CCCCN)C(=O)N[C@H](CCCCN)C(=O)N[C@H](CCCNC(=N)N)C(=O)N[C@H](CCCNC(=N)N)C(=O)N[C@H](CCC(N)=O)C(=O)N[C@H](CCCNC(=N)N)C(=O)N[C@H](CCCNC(=N)N)C(=O)N[C@H](CCCNC(=N)N)C(=O)N[C@H](CS)C(=O)O
[1]
  EC50: 5.4 µM
[3]
  Activity: Non-toxic
[5]
  EC50: 2.5 µM
[8]
  EC50: 7.7 µM
[6]
  EC50: 150 µM
[9]
  EC50: 1.3 µM
[10]
  Activity: Active

## CCCC[C@H](NC(=O)[C@H](CCCC)NC(=O)[C@H](CCC(N)=O)NC(=O)[C@H](CCCNC(=N)N)NC(=O)[C@H](CCCNC(=N)N)NC(=O)[C@H](CCCCN)NC(=O)[C@H](CCCCN)NC(=O)[C@H](CCCNC(=N)N)NC(=O)CNC(=O)CCCCCNC(=O)CCCC[C@@H]1SC[C@@H]2NC(=O)N[C@@H]21)C(=O)N[C@@H](CCCNC(=N)N)C(=O)N[C@@H](CS)C(=O)O
[3]
  Activity: Non-toxic
[5]
  EC50: 37 µM

## N=C(N)NCCC[C@@H](NC(=O)CN)C(=O)N[C@H](CCCCN)C(=O)N[C@H](CCCCN)C(=O)N[C@H](CCCNC(=N)N)C(=O)N[C@H](CCCNC(=N)N)C(=O)N[C@H](CCC(N)=O)C(=O)N[C@H](CCCNC(=N)N)C(=O)N[C@H](CCCNC(=N)N)C(=O)N[C@H](CCCNC(=N)N)C(=O)N[C@H](CS)C(N)=O
[1]
  EC50: 1.1 µM
[3]
  Activity: Non-toxic
[11]
  EC50: 81 µM
[12]
  EC50: 0.3 µM
[5]
  EC50: 0.9 µM
[6]
  EC50: 200 µM
[9]
  EC50: 2.5 µM

## CCCC[C@H](NC(=O)[C@H](CCCC)NC(=O)[C@H](CCC(N)=O)NC(=O)[C@H](CCCNC(=N)N)NC(=O)[C@H](CCCNC(=N)N)NC(=O)[C@H](CCCCN)NC(=O)[C@H](CCCCN)NC(=O)[C@H](CCCNC(=N)N)NC(=O)CN)C(=O)N[C@@H](CCCNC(=N)N)C(=O)N[C@@H](CS)C(=O)O
[1]
  EC50: 230 µM
[3]
  Activity: Non-toxic
[5]
  EC50: 48 µM
[6]
  EC50: 900 µM

## N=C(N)NCCC[C@H](NC(=O)[C@H](CCCNC(=N)N)NC(=O)[C@H](CCCNC(=N)N)NC(=O)[C@H](CCC(N)=O)NC(=O)[C@H](CCCNC(=N)N)NC(=O)[C@H](CCCNC(=N)N)NC(=O)[C@H](CCCCN)NC(=O)[C@H](CCCCN)NC(=O)[C@H](CCCNC(=N)N)NC(=O)CN)C(N)=O
[1]
  EC50: > 1200 µM
[3]
  Activity: Non-toxic
[12]
  EC50: 0.3 µM
[5]
  EC50: 1 µM
[6]
  EC50: > 1200 µM

## N=C(N)NCCC[C@H](NC(=O)CN)C(=O)N[C@@H](CCCCN)C(=O)N[C@@H](CCCCN)C(=O)N[C@@H](CCCNC(=N)N)C(=O)N[C@@H](CCCNC(=N)N)C(=O)N[C@@H](CCC(N)=O)C(=O)N[C@@H](CCCNC(=N)N)C(=O)N[C@@H](CCCNC(=N)N)C(=O)N[C@@H](CCCNC(=N)N)C(=O)N[C@@H](CS)C(N)=O
[1]
  EC50: 3.9 µM
[3]
  Activity: Non-toxic
[5]
  EC50: 0.9 µM
[6]
  EC50: 390 µM

## N=C(N)NCCC[C@@H](NC(=O)CNC(=O)CCCCCNC(=O)CCCC[C@@H]1SC[C@@H]2NC(=O)N[C@@H]21)C(=O)N[C@H](CCCCN)C(=O)N[C@H](CCCCN)C(=O)N[C@H](CCCNC(=N)N)C(=O)N[C@H](CCCNC(=N)N)C(=O)N[C@H](CCC(N)=O)C(=O)N[C@H](CCCNC(=N)N)C(=O)N[C@H](CCCNC(=N)N)C(=O)N[C@H](CCCNC(=N)N)C(=O)N[C@H](CS)C(=O)O
[3]
  Activity: Non-toxic
[5]
  EC50: 2.1 µM
[13]
  inhibition at 100 µM: 25%
[14]
  Activity: 93%

## N=C(N)NCCC[C@@H](NC(=O)CN)C(=O)N[C@H](CCCCN)C(=O)N[C@H](CCCCN)C(=O)N[C@H](CCCNC(=N)N)C(=O)N[C@H](CCCNC(=N)N)C(=O)N[C@H](CCC(N)=O)C(=O)N[C@H](CCCNC(=N)N)C(=O)N[C@H](CCCNC(=N)N)C(=O)N[C@H](CCCNC(=N)N)C(=O)N1CCC[C@@H]1C(N)=O
[1]
  EC50: > 1200 µM
[3]
  Activity: Non-toxic
[12]
  EC50: 0.3 µM
[5]
  EC50: 0.7 µM
[6]
  EC50: 1050 µM

## CCCC[C@H](NC(=O)[C@H](CCCNC(=N)N)NC(=O)CN)C(=O)N[C@@H](CCCC)C(=O)N[C@@H](CCCNC(=N)N)C(=O)N[C@@H](CCCNC(=N)N)C(=O)N[C@@H](CCC(N)=O)C(=O)N[C@@H](CCCNC(=N)N)C(=O)N[C@@H](CCCNC(=N)N)C(=O)N[C@@H](CCCNC(=N)N)C(=O)N[C@@H](CS)C(N)=O
[1]
  EC50: 92 µM
[3]
  Activity: Non-toxic
[5]
  EC50: 9.6 µM
[6]
  EC50: 115 µM
[15]
  Activity: Active

## N=C(N)NCCC[C@H](NC(=O)CNC(=O)CCCCCNC(=O)CCCC[C@@H]1SC[C@@H]2NC(=O)N[C@@H]21)C(=O)N[C@@H](CCCCN)C(=O)N[C@@H](CCCCN)C(=O)N[C@@H](CCCNC(=N)N)C(=O)N[C@@H](CCCNC(=N)N)C(=O)N[C@@H](CCC(N)=O)C(=O)N[C@@H](CCCNC(=N)N)C(=O)N[C@@H](CCCNC(=N)N)C(=O)N[C@@H](CCCNC(=N)N)C(=O)N[C@@H](CS)C(N)=O
[3]
  Activity: Non-toxic
[5]
  EC50: 5.7 µM

## N=C(N)NCCC[C@@H](NC(=O)CN)C(=O)N[C@H](CCCCN)C(=O)N[C@H](CCCCN)C(=O)N[C@H](CCCNC(=N)N)C(=O)N[C@H](CCCNC(=N)N)C(=O)N[C@H](CCC(N)=O)C(=O)N[C@H](CCCNC(=N)N)C(=O)N[C@H](CCCNC(=N)N)C(=O)N[C@H](CCCNC(=N)N)C(=O)N[C@H](CSSC[C@@H](NC(=O)[C@@H](CCCNC(=N)N)NC(=O)[C@@H](CCCNC(=N)N)NC(=O)[C@@H](CCCNC(=N)N)NC(=O)[C@@H](CCC(N)=O)NC(=O)[C@@H](CCCNC(=N)N)NC(=O)[C@@H](CCCNC(=N)N)NC(=O)[C@@H](CCCCN)NC(=O)[C@@H](CCCCN)NC(=O)[C@@H](CCCNC(=N)N)NC(=O)CN)C(N)=O)C(N)=O
[1]
  EC50: 0.4 µM
[3]
  Activity: Non-toxic
[5]
  EC50: 0.6 µM
[6]
  EC50: 34 µM
